Assay results reported in ChEMBL document CHEMBL5674883, “The Heterochromatin Landscape in Migrating Cells and the Importance of H3K27me3 for Associated Transcriptome Alterations” (Cells, 2018).

Experiments:
Assay type in all cases: cell-based
[1] = target: T1, RNA polymerase II (Mus musculus) (UniProt P08775+Q8CFI7+P97760+A0A3Q4L2S8+Q80UW8+P61219+P62488+Q923G2+P60898+O08740+Q63871+P62876); assay: Inhibition of RNA polymerase II in mouse B16-F1 migrating cells assessed as fold change in Eri3-RNA stability at 0.1 mM measured by ChIP-seq analysis relative to control cells
[2] = target: T1, RNA polymerase II (Mus musculus); assay: Inhibition of RNA polymerase II in mouse B16-F1 migrating cells assessed as fold change in Fth1-RNA stability at 0.1 mM measured by ChIP-seq analysis relative to control cells
[3] = target: T1, RNA polymerase II (Mus musculus); assay: Inhibition of RNA polymerase II in mouse B16-F1 migrating cells assessed as fold change in Gulp1-RNA stability at 0.1 mM measured by ChIP-seq analysis relative to control cells
[4] = target: T1, RNA polymerase II (Mus musculus); assay: Inhibition of RNA polymerase II in mouse B16-F1 migrating cells assessed as fold change in AU019823-RNA stability at 0.1 mM measured by […] analysis relative to control cells
[5] = target: T1, RNA polymerase II (Mus musculus); assay: Inhibition of RNA polymerase II in mouse B16-F1 migrating cells assessed as fold change in Bpnt1-RNA stability at 0.1 mM measured by […] analysis relative to control cells
[6] = target: T1, RNA polymerase II (Mus musculus); assay: Inhibition of RNA polymerase II in mouse B16-F1 migrating cells assessed as fold change in Socs5-RNA stability at 0.1 mM measured by […] analysis relative to control cells
[7] = target: T1, RNA polymerase II (Mus musculus); assay: Inhibition of RNA polymerase II in mouse B16-F1 migrating cells assessed as fold change in Borcs8-RNA stability at 0.1 mM measured by […] analysis relative to control cells
How it was run: (§1)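 Mouse B16-F1 melanoma cells grown to confluence on fibronectin in DMEM/10% FCS at 37 °C, 7% CO2. Migration induced by multiple scratches and 3 h incubation; unscratched controls. DRB 0.1 mM added 3 h before lysis. RNA from poly A-selected mRNA was sequenced (RNA-seq, three replicates per DRB group). Fold change computed for DRB-treated migrating vs DRB-treated control cells; cutoffs fold change >1.3, FDR <0.05.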

[8] = target: T1, RNA polymerase II (Mus musculus); assay: Inhibition of RNA polymerase II in mouse B16-F1 migrating cells assessed as fold change in Tbp-RNA stability at 0.1 mM measured by […] analysis relative to control cells
[9] = target: T1, RNA polymerase II (Mus musculus); assay: Inhibition of RNA polymerase II in mouse B16-F1 migrating cells assessed as fold change in Zcchc10-RNA stability at 0.1 mM measured by […] analysis relative to control cells
[10] = target: T1, RNA polymerase II (Mus musculus); assay: Inhibition of RNA polymerase II in mouse B16-F1 migrating cells assessed as fold change in Mastl-RNA stability at 0.1 mM measured by ChIP-seq analysis relative to control cells
[11] = target: T1, RNA polymerase II (Mus musculus); assay: Inhibition of RNA polymerase II in mouse B16-F1 migrating cells assessed as fold change in Ptbp2-RNA stability at 0.1 mM measured by […] analysis relative to control cells
[12] = target: T1, RNA polymerase II (Mus musculus); assay: Inhibition of RNA polymerase II in mouse B16-F1 migrating cells assessed as fold change in Uba52-RNA stability at 0.1 mM measured by […] analysis relative to control cells
[13] = target: T1, RNA polymerase II (Mus musculus); assay: Inhibition of RNA polymerase II in mouse B16-F1 migrating cells assessed as fold change in Kdelr1-RNA stability at 0.1 mM measured by ChIP-seq analysis relative to control cells; how it was run: as §1
[14] = target: T1, RNA polymerase II (Mus musculus); assay: Inhibition of RNA polymerase II in mouse B16-F1 migrating cells assessed as fold change in Zfp966-RNA stability at 0.1 mM measured by […] analysis relative to control cells
[15] = target: T1, RNA polymerase II (Mus musculus); assay: Inhibition of RNA polymerase II in mouse B16-F1 migrating cells assessed as fold change in Orc4-RNA stability at 0.1 mM measured by […] analysis relative to control cells
[16] = target: Histone-lysine N-methyltransferase EZH2 (Mus musculus) (UniProt Q61188); assay: Inhibition of EZH2 in mouse B16-F1 migrating cells assessed as fold change in H3K27me3-buffered regulated Ccdc126-mRNA expression at 3 uM measured by […] analysis relative to control cells
How it was run: (§2)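 Confluent B16-F1 cells on fibronectin-coated plates, cultured at 37 °C and 7% CO2, were scratched at multiple sites to induce migration. They were then held 3 h in growth medium containing 3 µM GSK343, with the inhibitor added 3 h before lysis. Unscratched cells served as controls. Poly A mRNA was analysed by RNA-seq (n=3 GSK343, n=5 controls). Linear models removed batch effects, and buffered genes were those altered only under GSK343 (FDR <0.05, fold change >1.3).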

[17] = target: Histone-lysine N-methyltransferase EZH2 (Mus musculus) (UniProt Q61188); assay: Inhibition of EZH2 in mouse B16-F1 migrating cells assessed as fold change in H3K27me3-independent regulated Dlx6-mRNA expression at 3 uM measured by […] analysis relative to control cells
How it was run: (§3)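 Confluent B16-F1 cells on fibronectin-coated plates were scratched at multiple sites, washed once with DMEM and left to migrate 3 h in growth medium (37 °C, 7% CO2); unscratched cells served as control. GSK343 (3 µM) was added 3 h before lysis. Poly A mRNA was sequenced (RNA-seq), with 5 replicates for untreated and 3 for treated cells. Differential expression was called by linear model with batch correction, at FDR <0.05 and fold change ≥1.3.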

[18] = target: Histone-lysine N-methyltransferase EZH2 (Mus musculus) (UniProt Q61188); assay: Inhibition of EZH2 in mouse B16-F1 migrating cells assessed as fold change in H3K27me3-independent regulated Fam214b-mRNA expression at 3 uM measured by […] analysis relative to control cells; how it was run: as §3
[19] = target: Histone-lysine N-methyltransferase EZH2 (Mus musculus) (UniProt Q61188); assay: Inhibition of EZH2 in mouse B16-F1 migrating cells assessed as fold change in H3K27me3-independent regulated Adgrg1-mRNA expression at 3 uM measured by […] analysis relative to control cells; how it was run: as §3
[20] = target: Histone-lysine N-methyltransferase EZH2 (Mus musculus) (UniProt Q61188); assay: Inhibition of EZH2 in mouse B16-F1 migrating cells assessed as fold change in H3K27me3-independent regulated Eva1a-mRNA expression at 3 uM measured by ChIP-seq analysis relative to control cells; how it was run: as §3
[21] = target: Histone-lysine N-methyltransferase EZH2 (Mus musculus) (UniProt Q61188); assay: Inhibition of EZH2 in mouse B16-F1 migrating cells assessed as fold change in H3K27me3-dependent regulated Espnl-mRNA expression at 3 uM measured by […] analysis relative to control cells; how it was run: as §3
[22] = target: Histone-lysine N-methyltransferase EZH2 (Mus musculus) (UniProt Q61188); assay: Inhibition of EZH2 in mouse B16-F1 migrating cells assessed as fold change in H3K27me3-buffered regulated Ndufv3-mRNA expression at 3 uM measured by […] analysis relative to control cells; how it was run: as §2
[23] = target: Histone-lysine N-methyltransferase EZH2 (Mus musculus) (UniProt Q61188); assay: Inhibition of EZH2 in mouse B16-F1 migrating cells assessed as fold change in H3K27me3-buffered regulated Gm28989-mRNA expression at 3 uM measured by […] analysis relative to control cells; how it was run: as §2
[24] = target: Histone-lysine N-methyltransferase EZH2 (Mus musculus) (UniProt Q61188); assay: Inhibition of EZH2 in mouse B16-F1 migrating cells assessed as fold change in H3K27me3-buffered regulated Clk1-mRNA expression at 3 uM measured by […] analysis relative to control cells; how it was run: as §2

Sequence of Histone-lysine N-methyltransferase EZH2 (Mus musculus) (Q61188 whole entry): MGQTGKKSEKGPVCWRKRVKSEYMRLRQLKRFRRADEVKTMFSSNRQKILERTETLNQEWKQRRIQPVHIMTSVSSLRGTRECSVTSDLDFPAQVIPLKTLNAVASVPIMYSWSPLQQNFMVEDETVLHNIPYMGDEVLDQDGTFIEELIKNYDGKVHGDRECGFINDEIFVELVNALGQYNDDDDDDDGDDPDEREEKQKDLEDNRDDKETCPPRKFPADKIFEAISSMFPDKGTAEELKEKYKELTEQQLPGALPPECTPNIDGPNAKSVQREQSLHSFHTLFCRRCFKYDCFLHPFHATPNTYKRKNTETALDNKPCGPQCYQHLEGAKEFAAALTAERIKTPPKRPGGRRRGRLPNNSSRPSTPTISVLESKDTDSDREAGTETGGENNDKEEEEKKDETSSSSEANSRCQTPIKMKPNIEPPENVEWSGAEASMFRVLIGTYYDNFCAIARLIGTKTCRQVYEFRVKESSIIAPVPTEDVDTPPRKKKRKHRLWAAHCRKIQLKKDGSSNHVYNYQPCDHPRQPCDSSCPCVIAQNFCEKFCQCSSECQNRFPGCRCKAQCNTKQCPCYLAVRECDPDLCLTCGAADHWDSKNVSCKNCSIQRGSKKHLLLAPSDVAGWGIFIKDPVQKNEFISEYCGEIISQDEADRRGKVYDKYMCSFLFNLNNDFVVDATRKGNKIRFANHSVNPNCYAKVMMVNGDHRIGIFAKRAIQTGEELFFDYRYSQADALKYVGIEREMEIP

Q: For `OC[C@H]1O[C@@H](n2cnc3cc(Cl)c(Cl)cc32)[C@H](O)[C@@H]1O`, which log2FC [1] is on record?
A: Its log2FC is 0.38.

Q: And the log2FC [2]?
A: Its log2FC is 0.6.

Q: What about the log2FC [3] of the same compound?
A: Its log2FC is -0.97.

Q: And the log2FC [4]?
A: Its log2FC is -0.59.

Q: What about the log2FC [5] of the same compound?
A: The log2FC was -0.48.

Q: What about the log2FC [6] of the same compound?
A: The log2FC was -0.48.

Q: What about the log2FC [7] of the same compound?
A: Its log2FC is 0.57.

Q: What about the log2FC [8] of the same compound?
A: The log2FC was -0.56.

Q: What about the log2FC [9] of the same compound?
A: The log2FC was -0.7.

Q: What about the log2FC [10] of the same compound?
A: The log2FC was -0.74.

Q: And the log2FC [11]?
A: The log2FC was -0.56.

Q: And the log2FC [12]?
A: Its log2FC is 0.49.

Q: And the log2FC [13]?
A: Its log2FC is 0.4.

Q: And the log2FC [14]?
A: The log2FC was -0.82.

Q: And the log2FC [15]?
A: Its log2FC is -0.54.

Q: How did the log2FC [16] turn out when `CCCc1cc(C)[nH]c(=O)c1CNC(=O)c1cc(-c2ccnc(N3CCN(C)CC3)c2)cc2c1cnn2C(C)C` was run?
A: Its log2FC is -0.49.

Q: What about the log2FC [17] of the same compound?
A: The log2FC was -0.86.

Q: And the log2FC [18]?
A: The log2FC was 0.53.

Q: And the log2FC [19]?
A: The log2FC was 0.48.

Q: What about the log2FC [20] of the same compound?
A: Its log2FC is 0.84.

Q: And the log2FC [21]?
A: The log2FC was 0.55.

Q: What about the log2FC [22] of the same compound?
A: Its log2FC is 0.38.

Q: What about the log2FC [23] of the same compound?
A: Its log2FC is 1.08.

Q: And the log2FC [24]?
A: Its log2FC is -0.75.
